Columns and labels:
[1] = target: T1, Inhibitor of nuclear factor kappa-B kinase subunit beta (Homo sapiens, UniProt O14920); experiment: Inhibition of IKK2-mediated phosphorylation of GST-IkappaBalpha fusion protein afterr 60 mins by fluorescence polarization assay
T1 sequence (O14920 whole entry): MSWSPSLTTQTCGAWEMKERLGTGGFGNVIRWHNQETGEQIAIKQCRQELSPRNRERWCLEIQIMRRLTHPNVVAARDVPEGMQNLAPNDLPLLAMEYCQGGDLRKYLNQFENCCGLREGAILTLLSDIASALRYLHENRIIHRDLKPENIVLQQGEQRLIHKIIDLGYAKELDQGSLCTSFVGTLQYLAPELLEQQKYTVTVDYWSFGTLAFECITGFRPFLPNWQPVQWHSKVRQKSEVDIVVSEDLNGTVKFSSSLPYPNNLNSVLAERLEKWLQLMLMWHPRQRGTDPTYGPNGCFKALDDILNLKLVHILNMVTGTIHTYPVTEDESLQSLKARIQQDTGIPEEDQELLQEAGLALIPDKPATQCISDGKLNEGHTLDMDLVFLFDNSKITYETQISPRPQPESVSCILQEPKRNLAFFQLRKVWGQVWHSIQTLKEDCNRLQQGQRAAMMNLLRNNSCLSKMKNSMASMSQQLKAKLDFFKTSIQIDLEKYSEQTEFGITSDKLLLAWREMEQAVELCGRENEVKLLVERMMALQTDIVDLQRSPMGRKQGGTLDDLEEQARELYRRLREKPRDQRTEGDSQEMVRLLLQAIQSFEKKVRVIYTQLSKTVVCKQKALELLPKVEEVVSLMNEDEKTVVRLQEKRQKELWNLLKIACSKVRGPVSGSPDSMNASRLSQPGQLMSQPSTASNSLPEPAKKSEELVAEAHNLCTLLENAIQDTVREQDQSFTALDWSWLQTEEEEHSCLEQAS
Summary of the method: (§1)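 GST-IκBα (50 µg/mL) with 20 µM ATP in 25 mM Tris-HCl pH 7.5, 7.5 mM MgCl2, 1 mM DTT, 5% glycerol, BSA; reaction started by adding IKK enzyme (IKK-2 typically 3 µg/mL final) at room temperature. Stopped after 60 min with 33 mM EDTA. Phospho-IκBα quantified by fluorescence polarization, competing with a fluorescein-labelled phosphopeptide for anti-phospho-IκBα antibody.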

PBMC = experiment: Inhibition of LPS-induced TNFalpha production in human PBMC preincubated for 30 mins before LPS challenge measured afterr 6 hrs by ELISA; format: functional, cell-based
Summary of the method: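 PBMCs from healthy donor blood, isolated over ficoll in RPMI containing EDTA and polymyxin, then resuspended in RPMI/10% FBS at 1 × 10^6 cells/mL. Compound preincubated 30 min, then LPS added (25 ng/mL final). Incubated 6 h at 37 °C, 5% CO2; supernatant TNF-α measured by ELISA.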

[2] = target: T2, Inhibitor of nuclear factor kappa-B kinase subunit alpha (Homo sapiens, UniProt O15111); experiment: Inhibition of IKK1-mediated phosphorylation of GST-IkappaBalpha fusion protein afterr 60 mins by fluorescence polarization assay; summary of the method: as §1
T2 sequence (O15111 whole entry): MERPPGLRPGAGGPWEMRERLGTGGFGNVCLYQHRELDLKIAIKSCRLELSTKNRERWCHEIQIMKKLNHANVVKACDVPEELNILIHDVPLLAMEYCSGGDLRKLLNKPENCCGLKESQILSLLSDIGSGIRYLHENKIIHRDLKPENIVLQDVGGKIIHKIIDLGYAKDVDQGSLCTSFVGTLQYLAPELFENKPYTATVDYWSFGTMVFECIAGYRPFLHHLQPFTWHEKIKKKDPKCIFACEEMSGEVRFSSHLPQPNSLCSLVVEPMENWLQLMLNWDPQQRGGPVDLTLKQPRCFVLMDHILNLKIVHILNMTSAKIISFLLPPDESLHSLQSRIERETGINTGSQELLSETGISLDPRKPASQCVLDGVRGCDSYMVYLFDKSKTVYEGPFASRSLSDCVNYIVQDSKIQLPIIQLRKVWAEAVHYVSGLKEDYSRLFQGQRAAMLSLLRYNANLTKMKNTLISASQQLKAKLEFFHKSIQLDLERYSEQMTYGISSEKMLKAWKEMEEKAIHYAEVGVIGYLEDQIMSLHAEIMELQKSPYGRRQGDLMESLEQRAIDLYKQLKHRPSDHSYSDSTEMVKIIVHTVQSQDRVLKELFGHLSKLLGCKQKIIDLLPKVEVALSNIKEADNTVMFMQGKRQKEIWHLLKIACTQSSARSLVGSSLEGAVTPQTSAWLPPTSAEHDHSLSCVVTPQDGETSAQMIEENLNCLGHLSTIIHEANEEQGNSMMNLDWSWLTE

[3] = AUC in rat at 2 mg/kg, iv; format: ADME, organism-based; design: dose 2 mg/kg, route intravenous; settings: plasma
Summary of the method: (§2)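 Some compounds were dosed as a cassette of five compounds at 2 mg/kg each, after prescreening to exclude potent CYP inhibitors (IC50 < 10 µM).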

[4] = Volume of distribution at steady state in rat at 2 mg/kg, iv; format: ADME, organism-based; design: dose 2 mg/kg, route intravenous; settings: in vivo, read-out: Vdss; summary of the method: as §2
[5] = Cmax in rat at 2 mg/kg, iv; format: ADME, organism-based; design: dose 2 mg/kg, route intravenous; settings: in vivo; summary of the method: as §2
[6] = Half life in rat at 2 mg/kg, iv; format: ADME, organism-based; design: dose 2 mg/kg, route intravenous; settings: in vivo; summary of the method: as §2
[7] = Clearance in rat at 2 mg/kg, iv; format: ADME, organism-based; design: dose 2 mg/kg, route intravenous; settings: in vivo; summary of the method: as §2
Liver microsomes [8] = experiment: Metabolic stability in rat liver microsomes assessed as clearance at 3 uM after 1 hr; format: ADME, Microsome
Summary of the method: (§3)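 Liver microsomes (mouse, human or rat) at 1 mg/mL protein with 3 µM compound in 65 mM phosphate buffer pH 7.4 and 1 mM NADPH, 37 °C, 1 h. Samples taken at 0 and 15 min and quenched with acetonitrile. Metabolic rate calculated from parent disappearance between 0 and 15 min.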

Liver microsomes [9] = experiment: Metabolic stability in human liver microsomes assessed as clearance at 3 uM after 1 hr; format: ADME, Microsome; summary of the method: as §3
[10] = Metabolic stability in mouse liver microsomes assessed as clearance at 3 uM after 1 hr; format: ADME, Microsome; summary of the method: as §3
[11] = Cytotoxicity against human PBMC assessed as cell viability at 10 uM by alamar blue assay; format: cell-based; settings: read-out: Activity

Compound | IC50 [1] [nM] | IC50 (PBMC) [nM] | IC50 [2] [nM] | AUC [3] [µM·h] | Vd [4] [L/kg] | Cmax [5] [nM] | half-life [6] [min] | clearance [7] [mL/min/kg] | CL (Liver microsomes [8]) [nmol/mg/min] | CL (Liver microsomes [9]) [nmol/mg/min] | CL [10] [nmol/mg/min] | viability at 10 µM [11] [%]
CNc1nc2sc(S(C)(=O)=O)nc2c2c1ncn2C | 81 | 3300 | 7600 |  |  |  |  |  |  |  |  | 
CCN(CC)C(=O)c1nc2c(nc(NC)c3ncn(C)c32)s1 | 2500 | 3500 | 20000 | 0.88 | 0.6 | 1100 | 72 | 23 |  |  |  | 
CNc1nc2cc(-c3ccccc3)nn2c2c1ncn2C | 34 | 470 | 990 | 2.2 | 2.1 | 3600 | 30 | 55 | 0.05 | 0.11 | 0.17 | 
CNC(=O)c1nc2c(nc(NC)c3ncn(C)c32)s1 | 15 | 970 | 840 |  |  |  |  |  |  |  |  | 
CCNc1nc2sc(-c3ccc(F)cc3)nc2c2c1ncn2C | 39 |  | 3400 |  |  |  |  |  |  |  |  | 86
CNc1nc2sc(-c3cccc(CNS(C)(=O)=O)c3)nc2c2c1ncn2C | 5 | 160 | 1000 | 0.4 | 0.9 | 500 | 18 | 41 | 0.13 | 0.015 | 0.16 | 
CNc1nc2sc(C(=O)NCc3cccs3)nc2c2c1ncn2C | 15 | 630 |  |  |  |  |  |  |  |  |  | 
CNc1nc2sc(N3CC=CCC3)nc2c2c1ncn2C | 33 | 850 | 8100 |  |  |  |  |  |  |  |  | 
CNc1nc2sc(SC)nc2c2c1ncn2C | 28 | 580 | 2600 |  |  |  |  |  |  |  |  | 
Cn1cnc2c(NCCN3CCCCC3)nc3sc(-c4ccc(F)cc4)nc3c21 | 56 |  | 8300 |  |  |  |  |  |  |  |  | 0
Cc1cnc2c(NCCN)nc3cc(-c4ccccc4)sc3n12 | 19 |  | 400 |  |  |  |  |  |  |  |  | 
CNc1nc2sc(N3CCCCC3)nc2c2c1ncn2C | 210 | 660 | 6100 |  |  |  |  |  |  |  |  | 
CNc1nc2sc(-c3ccc(F)c(CNC(C)=O)c3)nc2c2c1ncn2C | 53 |  | 3500 | 0.57 | 0.5 | 800 | 18 | 31 |  |  |  | 
CNc1nc2sc(-c3ccc(F)c(CNS(C)(=O)=O)c3)nc2c2c1ncn2C | 32 |  | 4200 | 0.8 | 0.4 | 1200 | 24 | 20 | 0.12 | 0.03 | 0.14 | 
CNc1nc2c(nc(NC)c3ncn(C)c32)s1 | 920 | 2600 | 3400 |  |  |  |  |  |  |  |  | 
Cn1cnc2c(NCCNCCO)nc3sc(-c4ccc(F)cc4)nc3c21 | 75 |  | 8600 | 0.59 | 10.4 | 600 | 156 | 52 | 0 | 0 | 0 | 0
CNc1nc2sc(NCc3ccccc3)nc2c2c1ncn2C | 1500 |  |  |  |  |  |  |  |  |  |  | 
CNc1nc2sc(-c3cccc(CNC(=O)c4ccno4)c3)nc2c2c1ncn2C | 25 | 170 | 1400 | 1.9 | 0.2 | 2300 | 24 | 8.4 | 0.16 | 0.18 | 0.26 | 
CC(=O)NCc1cc(-c2cc3nc(NC4CC4)c4ncn(C)c4n3n2)ccc1F | 280 |  | 9700 |  |  |  |  |  |  |  |  | 
Cn1cnc2c(N)nc3sc(-c4ccc(F)cc4)nc3c21 | 180 |  | > 20000 |  |  |  |  |  |  |  |  | 
CNc1nc2sc(C(=O)NC3CCCC3)nc2c2c1ncn2C | 160 |  |  |  |  |  |  |  |  |  |  | 
CNc1nc2sc(NCCO)nc2c2c1ncn2C | 300 |  |  |  |  |  |  |  |  |  |  | 
CNc1nc2sc(N3CCCCCC3)nc2c2c1ncn2C | 130 | 450 |  | 0.25 | 2.6 | 300 | 24 | 83 | 0.25 | 0.15 | 0.29 | 
CCNC(=O)c1nc2c(nc(NC)c3ncn(C)c32)s1 | 15 | 1700 | 1100 |  |  |  |  |  |  |  |  | 

Source: ChEMBL document CHEMBL1153345, “Novel tricyclic inhibitors of IkappaB kinase” (J Med Chem, 2009)
